From ChEMBL document CHEMBL1132437, “Synthesis and antimicrobial activity of 4H-4-oxoquinolizine derivatives: consequences of structural modification at the C-8 position” (1999) come the findings set out here.

Broadly, the MIC is the least concentration at which growth counts as inhibited.

The structures appear in SMILES notation. In brackets after ≈: the same amount, converted by molar mass.

Holding throughout (format): functional
The test system of assay [1] is Burkholderia cepacia. Kind of assay: In vitro antibacterial activity against gram negative Pseudomonas cepacia 2961. Particulars: Burkholderia cepacia; read-out: MIC. An outline of the steps: (§1)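 Agar dilution MIC determination following the National Committee for Clinical Laboratory Standards recommendations.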
Assay [2] has as its system Streptococcus pyogenes. The assay can be described thus: In vitro antibacterial activity against gram positive Streptococcus pyogenes 930. The procedure, abridged: as §1
Assay [3] deals with Staphylococcus aureus. The assay can be described thus: In vitro antibacterial activity against gram-positive Staphylococcus aureus NCTC 10649M. Particulars: Staphylococcus aureus, NCTC 10649; read-out: MIC. An outline of the steps: as §1
For assay [4], the system named is Enterococcus faecium. Kind of assay: In vitro antibacterial activity against gram-positive Enterococcus faecium ATCC 8043. Particulars: Enterococcus faecium, ATCC 8043; read-out: MIC. An outline of the steps: as §1
The test system of assay [5] is Pseudomonas aeruginosa. The assay can be described thus: In vitro antibacterial activity against Gram-negative Pseudomonas aeruginosa 5007. Particulars: Pseudomonas aeruginosa; read-out: MIC. The procedure, abridged:
as §1

The subject of assay [6] is Staphylococcus aureus. Kind of assay: In vitro antibacterial activity against gram-positive Staphylococcus aureus 1775. An outline of the steps: as §1
Assay [7] deals with Escherichia coli. Kind of assay: In vitro antibacterial activity against gram negative Escherichia coli KNK 437. An outline of the steps:
as §1

Assay [8] concerns Pseudomonas aeruginosa. The assay can be described thus: In vitro antibacterial activity against gram negative P. aeruginosa DPHP 5263. The procedure, abridged: as §1
Setting [9] is: Streptococcus pyogenes, read-out: MIC.
[10] abbreviates: Staphylococcus aureus, read-out: MIC.
[11] abbreviates: Escherichia coli, read-out: MIC.
[12] abbreviates: Pseudomonas aeruginosa, DPHP 5263, read-out: MIC.

Take `Cc1c(N2CCC(CN)(C(F)(F)F)C2)c(F)cn2c(=O)c(C(=O)O)cc(C3CC3)c12` (centres undefined): the MIC in assay [1] was 6.2 µg/mL (≈ 14.5 µM); in assay [2] (setting [9]), 0.1 µg/mL (≈ 0.234 µM); in assay [3] it was 0.02 µg/mL (≈ 0.0468 µM); in assay [4], 0.2 µg/mL (≈ 0.468 µM); in assay [5] it was 1.56 µg/mL (≈ 3.65 µM); in assay [6] (setting [10]) it was 0.39 µg/mL (≈ 0.912 µM). Also, the values for the MIC in assay [7] (setting [11]) and in assay [8] (setting [12]) were 0.39 µg/mL (≈ 0.912 µM) and 25 µg/mL (≈ 58.5 µM), respectively.
`CN[C@@H]1CN(c2c(F)cn3c(=O)c(C(=O)O)cc(C4CC4)c3c2C)C[C@H]1C` (stereo in doubt): the MIC was 0.78 µg/mL (≈ 2.09 µM) in assay [1]; 0.02 µg/mL (≈ 0.0536 µM) in assay [2]; 0.01 µg/mL (≈ 0.0268 µM) in assay [3]; 0.1 µg/mL (≈ 0.268 µM) in assay [4]; 0.2 µg/mL (≈ 0.536 µM) in assay [5]; 0.39 µg/mL (≈ 1.04 µM) in assay [6]. In addition, the MIC in assay [7] was found to be 0.05 µg/mL (≈ 0.134 µM); in assay [8], 3.1 µg/mL (≈ 8.3 µM).
As to `Cc1c(N2C[C@H](N)[C@H](C3CC3)C2)c(F)cn2c(=O)c(C(=O)O)cc(C3CC3)c12`, the MIC in assay [1] is 1.56 µg/mL (≈ 4.05 µM); in assay [2] (setting [9]) it was 0.1 µg/mL (≈ 0.259 µM); in assay [3], 0.02 µg/mL (≈ 0.0519 µM); in assay [4], 0.1 µg/mL (≈ 0.259 µM); in assay [5], 0.39 µg/mL (≈ 1.01 µM); in assay [6] (setting [10]), 0.78 µg/mL (≈ 2.02 µM). Also, the MIC in assay [7] (setting [11]) was determined as 0.2 µg/mL (≈ 0.519 µM); in assay [8] (setting [12]), 12.5 µg/mL (≈ 32.4 µM).
In the case of `Cc1c(N2C[C@@H]3CCCC[C@]3(N)C2)c(F)cn2c(=O)c(C(=O)O)cc(C3CC3)c12`, the MIC was found to be 1.56 µg/mL (≈ 3.91 µM) in assay [1]; 0.2 µg/mL (≈ 0.501 µM) in assay [2] (setting [9]); 0.05 µg/mL (≈ 0.125 µM) in assay [3]; 0.2 µg/mL (≈ 0.501 µM) in assay [4]; 1.56 µg/mL (≈ 3.91 µM) in assay [5]; 1.56 µg/mL (≈ 3.91 µM) in assay [6] (setting [10]). The minimal inhibitory concentration (MIC) stood at 0.78 µg/mL (≈ 1.95 µM) in assay [7] (setting [11]) and 25 µg/mL (≈ 62.6 µM) in assay [8] (setting [12]).
In the case of `Cc1c(N2CCCC(N)C2)c(F)cn2c(=O)c(C(=O)O)cc(C3CC3)c12` (centres undefined), the MIC came to 0.78 µg/mL (≈ 2.17 µM) in assay [1]; 0.02 µg/mL (≈ 0.0556 µM) in assay [2] (setting [9]); 0.01 µg/mL (≈ 0.0278 µM) in assay [3]; 0.05 µg/mL (≈ 0.139 µM) in assay [4]; 0.2 µg/mL (≈ 0.556 µM) in assay [5]; 0.39 µg/mL (≈ 1.09 µM) in assay [6] (setting [10]). Further, the MIC turned out to be 0.1 µg/mL (≈ 0.278 µM) in assay [7] (setting [11]) and 3.1 µg/mL (≈ 8.63 µM) in assay [8] (setting [12]).
Regarding `Cc1c(N2CCC(N(C)C3CC3)C2)c(F)cn2c(=O)c(C(=O)O)cc(C3CC3)c12` (centres undefined), the MIC in assay [1] worked out at 3.1 µg/mL (≈ 7.76 µM); in assay [2] (setting [9]), 0.2 µg/mL (≈ 0.501 µM); in assay [3] it was 0.05 µg/mL (≈ 0.125 µM); in assay [4] it was 0.2 µg/mL (≈ 0.501 µM); in assay [5] it was 0.78 µg/mL (≈ 1.95 µM); in assay [6] (setting [10]), 1.56 µg/mL (≈ 3.91 µM). The MIC in assay [7] (setting [11]) was 0.39 µg/mL (≈ 0.976 µM); in assay [8] (setting [12]), 100 µg/mL (≈ 250 µM).
Regarding `Cc1c(N2C[C@H](C)[C@@H](N)C2)c(F)cn2c(=O)c(C(=O)O)cc(C3CC3)c12`, the MIC in assay [1] turned out to be 0.78 µg/mL (≈ 2.17 µM); in assay [2] (setting [9]) it was 0.1 µg/mL (≈ 0.278 µM); in assay [3] it was 0.05 µg/mL (≈ 0.139 µM); in assay [4], 0.2 µg/mL (≈ 0.556 µM); in assay [5] it was 0.39 µg/mL (≈ 1.09 µM); in assay [6] (setting [10]), 0.78 µg/mL (≈ 2.17 µM). Further, the figures for the MIC in assay [7] (setting [11]) and in assay [8] (setting [12]) were 0.1 µg/mL (≈ 0.278 µM) and 3.1 µg/mL (≈ 8.63 µM), respectively.
`Cc1c(N2C[C@@H]3COC[C@]3(CN)C2)c(F)cn2c(=O)c(C(=O)O)cc(C3CC3)c12`: the MIC in assay [1] is 6.2 µg/mL (≈ 15.4 µM); in assay [2] (setting [9]) it was 0.02 µg/mL (≈ 0.0498 µM); in assay [3] it was 0.01 µg/mL (≈ 0.0249 µM); in assay [4], 0.05 µg/mL (≈ 0.125 µM); in assay [5], 6.2 µg/mL (≈ 15.4 µM); in assay [6] (setting [10]), 3.1 µg/mL (≈ 7.72 µM). The MIC in assay [7] (setting [11]) was 0.1 µg/mL (≈ 0.249 µM); in assay [8] (setting [12]), 6.2 µg/mL (≈ 15.4 µM).
For the molecule `Cc1c(N2CC[C@@H]3CNC[C@@H]32)c(F)cn2c(=O)c(C(=O)O)cc(C3CC3)c12`, the MIC amounted to 3.1 µg/mL (≈ 8.35 µM) in assay [1]; 0.05 µg/mL (≈ 0.135 µM) in assay [3]; 0.1 µg/mL (≈ 0.269 µM) in assay [4]; 6.2 µg/mL (≈ 16.7 µM) in assay [6] (setting [10]); 0.2 µg/mL (≈ 0.538 µM) in assay [7] (setting [11]).
For `Cc1c(N2CC[C@@H](N)C2)c(F)cn2c(=O)c(C(=O)O)cc(C3CC3)c12`, the MIC in assay [1] is 0.78 µg/mL (≈ 2.26 µM); in assay [3], 0.02 µg/mL (≈ 0.0579 µM); in assay [4] it was 0.05 µg/mL (≈ 0.145 µM); in assay [6] (setting [10]) it was 1.56 µg/mL (≈ 4.52 µM); in assay [7] (setting [11]), 0.05 µg/mL (≈ 0.145 µM).
Regarding `CN[C@H]1CCN(c2c(F)cn3c(=O)c(C(=O)O)cc(C4CC4)c3c2C)C1`, the MIC in assay [1] was found to be 1.56 µg/mL (≈ 4.34 µM); in assay [2] (setting [9]), 0.05 µg/mL (≈ 0.139 µM); in assay [3], 0.02 µg/mL (≈ 0.0556 µM); in assay [4], 0.1 µg/mL (≈ 0.278 µM); in assay [5] it was 0.2 µg/mL (≈ 0.556 µM); in assay [6] (setting [10]) it was 1.56 µg/mL (≈ 4.34 µM). In assay [7] (setting [11]), the MIC was found to be 0.05 µg/mL (≈ 0.139 µM).
Regarding `Cc1c(N2CC[C@@H](C)[C@@H](N)C2)c(F)cn2c(=O)c(C(=O)O)cc(C3CC3)c12`, the MIC stood at 6.2 µg/mL (≈ 16.6 µM) in assay [1]; 0.39 µg/mL (≈ 1.04 µM) in assay [2] (setting [9]); 0.1 µg/mL (≈ 0.268 µM) in assay [3]; 0.39 µg/mL (≈ 1.04 µM) in assay [4]; 1.56 µg/mL (≈ 4.18 µM) in assay [5]; 3.1 µg/mL (≈ 8.3 µM) in assay [6] (setting [10]). Besides, the MIC in assay [7] (setting [11]) was found to be 0.78 µg/mL (≈ 2.09 µM); in assay [8] (setting [12]), 12.5 µg/mL (≈ 33.5 µM).
For `Cc1c(N2CCC(CN)C2)c(F)cn2c(=O)c(C(=O)O)cc(C3CC3)c12` (centres undefined), the MIC in assay [1] amounted to 0.39 µg/mL (≈ 1.09 µM); in assay [3] it was 0.002 µg/mL (≈ 0.00556 µM); in assay [4] it was 0.01 µg/mL (≈ 0.0278 µM); in assay [6] (setting [10]), 0.39 µg/mL (≈ 1.09 µM); in assay [7] (setting [11]), 0.05 µg/mL (≈ 0.139 µM).
